Data as given in ChEMBL document CHEMBL2380254, “Optimization of tocotrienols as antiproliferative and antimigratory leads” (Eur J Med Chem, 2013).

How the values were obtained:
KM12 = test: Growth inhibition of human KM12 cells assessed as cell growth at 10 uM after 48 hrs by sulforhodamine B assay; format: functional; details: KM12, 48 h, read-out: Activity
How it was run: (§1)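 NCI-60 single-dose screen at 10 µM: cells in RPMI 1640 with 5% FBS, preincubated 24 h, then exposed 48 h at 37 °C. TCA fixation (16% final for suspension cells), SRB staining, absorbance 515 nm. Percent growth relative to time-zero and untreated control plates; negative values indicate cell kill.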

A498 = test: Growth inhibition of human A498 cells assessed as cell growth at 10 uM after 48 hrs by sulforhodamine B assay; format: functional; details: A498, 48 h, read-out: Activity; how it was run: as §1
OVCAR-4 = test: Growth inhibition of human OVCAR4 cells assessed as cell growth at 10 uM after 48 hrs by sulforhodamine B assay; format: functional; details: OVCAR-4, 48 h, read-out: Activity
How it was run: (§2)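 Single-dose NCI-60 screen: adherent cells in RPMI 1640 with 5% FBS were exposed to 10 µM for 48 h at 37 °C after a 24 h preincubation. They were fixed in situ with cold TCA (10% final), stained with 0.4% SRB in 1% acetic acid, solubilized in 10 mM Tris base, and read at 515 nm. Percent growth was taken relative to time-zero and control plates.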

UO-31 = test: Growth inhibition of human UO31 cells assessed as cell growth at 10 uM after 48 hrs by sulforhodamine B assay; format: functional; details: UO-31, 48 h, read-out: Activity
How it was run: (§3)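 Single-dose NCI-60 test at 10 µM. Cells were grown in RPMI 1640 with 5% FBS and 2 mM L-glutamine, preincubated 24 h, with T0 plates TCA-fixed. Exposure was 48 h at 37 °C, 5% CO2. Cells were fixed with cold TCA (final 10%, 4 °C, 60 min), stained with SRB and read at 515 nm. Percent growth was taken relative to T0 and untreated control; negative values denote cell kill.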

[1] = Growth inhibition of human EKVX cells assessed as cell growth at 10 uM after 48 hrs by sulforhodamine B assay; format: functional; details: read-out: Activity; how it was run: as §1
SK-MEL-2 = test: Growth inhibition of human SK-MEL-2 cells assessed as cell growth at 10 uM after 48 hrs by sulforhodamine B assay; format: functional; details: SK-MEL-2, 48 h, read-out: Activity; how it was run: as §2
PC-3 = test: Growth inhibition of human PC3 cells assessed as cell growth at 10 uM after 48 hrs by sulforhodamine B assay; format: functional; details: PC-3, 48 h, read-out: Activity; how it was run: as §2
UACC-257 [2] = test: Growth inhibition of human UACC257 cells assessed as cell growth at 10 uM after 48 hrs by sulforhodamine B assay; format: functional; details: UACC-257, 48 h, read-out: Activity; how it was run: as §3
NCI-H522 = test: Growth inhibition of human NCI-H522 cells assessed as cell growth at 10 uM after 48 hrs by sulforhodamine B assay; format: functional; details: NCI-H522, 48 h, read-out: Activity; how it was run: as §2
M14 = test: Growth inhibition of human M14 cells assessed as cell growth at 10 uM after 48 hrs by sulforhodamine B assay; format: functional; details: M14, 48 h, read-out: Activity; how it was run: as §1
SK-OV-3 [3] = test: Growth inhibition of human SKOV3 cells assessed as cell growth at 10 uM after 48 hrs by sulforhodamine B assay; format: functional; details: SK-OV-3, 48 h, read-out: Activity; how it was run: as §3
RPMI-8226 = test: Growth inhibition of human RPMI8226 cells assessed as cell growth at 10 uM after 48 hrs by sulforhodamine B assay; format: functional; details: RPMI-8226, 48 h, read-out: Activity
How it was run: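 Single 10 µM dose applied to suspension cells in RPMI 1640 with 5% FBS and 2 mM L-glutamine for 48 h at 37 °C. Settled cells were fixed with 80% TCA (16% final), stained with SRB, and read at 515 nm. Percent growth was calculated against time-zero and untreated control optical densities.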

MDA-MB-231 = test: Antiproliferative activity against human MDA-MB-231 cells by MTT assay; format: functional, cell-based
How it was run: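 Cells plated at 8 × 10^3/well (MDA-MB-231) or 10^4/well (MCF7) in 96-well plates. Compounds fed in media with 5% FBS (MDA-MB-231) or 1% FBS (MCF7). MTT read-out of viable cells.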

MDA-MB-435 = test: Growth inhibition of human MDA-MB-435 cells after 48 hrs by sulforhodamine B assay; format: functional; details: MDA-MB-435, 48 h
How it was run: (§4)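 NCI-60 panel cells grown in RPMI 1640 with 5% FBS and 2 mM L-glutamine, seeded at 5000–40,000 cells/well and preincubated 24 h. Five 10-fold dilutions (0.001–100 µM) from DMSO stocks were added for 48 h at 37 °C. Adherent cells were fixed with cold TCA (10% final) for 60 min at 4 °C, stained with 0.4% SRB, and read at 515 nm. GI50 was set where 100×(T−T0)/(C−T0)=50.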

UACC-257 [4] = test: Growth inhibition of human UACC257 cells after 48 hrs by sulforhodamine B assay; format: functional; details: UACC-257, 48 h
How it was run: (§5)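 NCI-60 five-dose screen. Cells were grown in RPMI 1640 with 5% FBS and 2 mM L-glutamine, plated at 5000–40,000 cells/well and incubated 24 h before dosing, with T0 plates TCA-fixed. DMSO stocks were diluted to doses of […] and exposed 48 h at 37 °C, 5% CO2. Cells were fixed with cold TCA (final 10%, 60 min, 4 °C), stained with 0.4% SRB in 1% acetic acid for 10 min, solubilized in 10 mM trizma base and read at 515 nm. GI50 is where 100×(T−T0)/(C−T0)=50.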

HL-60(TB) = test: Growth inhibition of human HL-60(TB) cells after 48 hrs by sulforhodamine B assay; format: functional; details: HL-60, 48 h
How it was run: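 HL-60(TB) cells (suspension) grown in RPMI 1640 with 5% FBS and 2 mM L-glutamine. They were plated and preincubated for 24 h, with T0 plates fixed at that point. Drug was given at five 10-fold dilutions for 48 h at 37 °C. Settled cells were fixed with TCA (16% final), stained with 0.4% SRB in 1% acetic acid and read at 515 nm. GI50 was taken where 100×(T−T0)/(C−T0)=50.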

HCT-15 = test: Growth inhibition of human HCT15 cells after 48 hrs by sulforhodamine B assay; format: functional; details: HCT-15, 48 h
How it was run: (§6)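 NCI-60 screen: cells in RPMI 1640 with 5% FBS and 2 mM glutamine, 5000–40,000 cells/well, preincubated 24 h. Five concentrations (10-fold dilutions; 100 to 0.001 µM) applied for 48 h at 37 °C. TCA fixation, SRB stain, absorbance at 515 nm. Time-zero plates included; GI50 where 100×(T−T0)/(C−T0)=50.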

A549 = test: Growth inhibition of human A549/ATCC cells after 48 hrs by sulforhodamine B assay; format: functional; details: A549, 48 h; how it was run: as §6
SK-OV-3 [5] = test: Growth inhibition of human SKOV3 cells after 48 hrs by sulforhodamine B assay; format: functional; details: SK-OV-3, 48 h; how it was run: as §5
Malme-3M = test: Growth inhibition of human MALME-3M cells after 48 hrs by sulforhodamine B assay; format: functional; how it was run: as §4
ACHN = test: Growth inhibition of human ACHN cells after 48 hrs by sulforhodamine B assay; format: functional; how it was run: as §6

| Structure (SMILES) | growth at 10 µM (KM12) [%] | growth at 10 µM (A498) [%] | growth at 10 µM (OVCAR-4) [%] | growth at 10 µM (UO-31) [%] | growth at 10 µM [1] [%] | growth at 10 µM (SK-MEL-2) [%] | growth at 10 µM (PC-3) [%] | growth at 10 µM (UACC-257 [2]) [%] | growth at 10 µM (NCI-H522) [%] | growth at 10 µM (M14) [%] | growth at 10 µM (SK-OV-3 [3]) [%] | growth at 10 µM (RPMI-8226) [%] | IC50 (MDA-MB-231) [µM] | other results |
| --- | --- | --- | --- | --- | --- | --- | --- | --- | --- | --- | --- | --- | --- | --- |
| COc1ccc(CCNCc2c(O)c(C)c(C)c3c2CC[C@@](C)(CC/C=C(\C)CC/C=C(\C)CCC=C(C)C)O3)cc1OC | 60.1 | 107 | 84 | 69.5 | 99.3 | 113 | 82.7 | 107 | 96.2 | 90.4 | 105 |  |  |  |
| CC(C)=CCC/C(C)=C/CC/C(C)=C/CC[C@]1(C)CCc2c(CNCCc3ccc(O)cc3)c(O)c(C)c(C)c2O1 | 89.6 | 104 | 91 | 70.8 | 99.8 | 117 | 79.5 | 102 | 105 | 102 | 102 |  |  |  |
| CC(C)=CCC/C(C)=C/CC/C(C)=C/CC[C@]1(C)CCc2c3c(c(C)c(C)c2O1)OCN(CCCCCCCCCCO)C3 | 89.1 |  | 105 | 71.7 | 102 | 82.3 | 84.3 | 102 |  | 101 |  | 78.8 | 15.7 |  |
| CC(C)=CCC/C(C)=C/CC/C(C)=C/CC[C@]1(C)CCc2c3c(c(C)c(C)c2O1)OCN(CCCCCCCCCCCCO)C3 | 90.4 |  | 107 | 77.7 | 105 | 76.8 | 81.3 | 104 | 69.5 | 113 |  | 87 | > 50 |  |
| CC(C)=CCC/C(C)=C/CC/C(C)=C/CC[C@]1(C)CCc2c3c(cc(C)c2O1)OCN(CCCCCCCCCCCCO)C3 | 61.1 |  | 77.5 | 51.7 | 77.6 | 15.3 | 58.5 | 64.3 | 36.7 | 90.9 |  | 15.8 | > 50 |  |
| CC(C)=CCC/C(C)=C/CC/C(C)=C/CC[C@]1(C)CCc2c3c(cc(C)c2O1)OCN(CCCCCCO)C3 | -79.1 | 121 | -95.5 | -37.8 |  | 62.4 | -31.4 | 90.5 | -0.37 | -90.8 | -37.2 | 35.4 | > 5 | GI50 (MDA-MB-435): 0.967 µM; GI50 (UACC-257 [4]): 0.62 µM; GI50 (HL-60(TB)): 1.37 µM; GI50 (HCT-15): 1.1 µM; GI50 (A549): 0.607 µM; GI50 (SK-OV-3 [5]): 2.62 µM; GI50 (Malme-3M): 6.25 µM; GI50 (ACHN): 2.29 µM |
| CC(C)=CCC/C(C)=C/CC/C(C)=C/CC[C@]1(C)CCc2c3c(c(C)c(C)c2O1)OCN(CCc1ccc(O)cc1)C3 | 65.6 | 90.2 | 81.4 | 71.9 | 93.9 | 121 | 79.9 | 93.6 | 90 | 97.6 | 105 |  | > 5 |  |
| COc1ccc(CCN2COc3c(C)c(C)c4c(c3C2)CC[C@@](C)(CC/C=C(\C)CC/C=C(\C)CCC=C(C)C)O4)cc1OC | 96.4 | 108 | 98.4 | 76.2 | 94.1 | 120 | 94.3 | 105 | 98.6 | 101 | 95.3 | 64.6 | > 50 |  |
| CC(C)=CCC/C(C)=C/CC/C(C)=C/CC[C@]1(C)CCc2cc(O)c(C)c(C)c2O1 [GAMMA-TOCOTRIENOL] | 107 |  | 102 | 64.1 | 110 | 91.3 | 96.6 | 123 | 68.8 | 109 |  | 78 | 9.4 |  |
| CC(C)=CCC/C(C)=C/CC/C(C)=C/CC[C@]1(C)CCc2c3c(cc(C)c2O1)OCN(CCc1ccc(O)cc1)C3 | -19.4 | 100 | 3.53 | 52.1 | 90.7 | 116 | 61.1 | 105 | -50.5 | 9.79 | 69.1 |  | > 5 | GI50 (MDA-MB-435): 4.54 µM; GI50 (UACC-257 [4]): 7.33 µM; GI50 (HL-60(TB)): 3.34 µM; GI50 (HCT-15): 5.87 µM; GI50 (A549): 6.09 µM; GI50 (SK-OV-3 [5]): 6.2 µM; GI50 (Malme-3M): 7.06 µM; GI50 (ACHN): 5.94 µM |
| CC(C)=CCC/C(C)=C/CC/C(C)=C/CC[C@]1(C)CCc2c3c(cc(C)c2O1)OCN(CCCCCCCCCCO)C3 | 87.2 |  | 92.1 | 61.9 | 87.1 | 86.4 | 88.7 | 81.4 | 86 | 94.9 |  | 63.2 | 12.4 |  |
